Bioassay records from PubChem.
This is one part of a sample in which hits are shown more often than they occur.
INS promoter act – activators of insulin promoter-driven GFP, primary screen, imaging, TRM-6 cells (human fetal islet line), eGFP reporter, cell count; plate-scaled: unstimulated 0, stimulated control 100; 130,000 tested, 0.81% active; activation, % at 2 µM;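 active means activation at 2 µM above a set limit, confirmed on inspection of the cell images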;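 further: share of cells whose green reporter signal exceeds an intensity cutoff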
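System – TRM-6 insulin promoter–eGFP reporter cells · Probe or stimulus – 0.75 µM tamoxifen as reporter inducer · Dosing – single-point 2 µM compound dose · Incubation – tamoxifen pre-incubation 15 h overnight, then compound exposure 48 h at 37 °C · Measured by – fixed-cell fluorescence microscopy, eGFP plus Hoechst · Evaluation – percent GFP-positive cells normalized to per-plate controls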
* hit, by the source's call.

SMILES | INS promoter act
CC(=O)c1cccc(NC(=O)N2CCCC2C(=O)Nc2ccc3c(c2)OCCO3)c1 (centres undefined) | 493*
Cc1ccc(S(=O)(=O)Nc2cccc(C(=O)Nc3cc(C)ccn3)c2)cc1 | 7
COc1cc(C(=O)NCc2nnc(SCC(=O)Nc3nc4ccccc4s3)o2)cc(OC)c1OC | 4
CC(NC(=O)c1ccc(C23CC4CC(CC(C4)C2)C3)cc1)C(=O)O (centres undefined) | -7
COc1cccc(/C=N/NC(=O)C(=O)N/N=C/c2cccc(OC)c2OC)c1OC | 0
CCOC(=O)C(=CNc1ccc2c(c1)nnn2-c1ccc(Cl)cc1)C(=O)OCC | 3
Clc1ccc(CN2C3=NCCCN3c3ccccc32)cc1 | 136*
CCCCN(CCCC)S(=O)(=O)c1ccc(NC(=O)CN2CCOCC2)cc1 | 6
O=c1[nH]c(CS(=O)(=O)c2ccccc2)nc2ccccc12 | 6
CCOC(=O)C1=C(C)Nc2ccccc2N=C1NC(=O)Cc1ccc(Br)cc1 | 223*
COc1cc(OC)cc(C(=O)N[C@H](C(=O)OCC(=O)Nc2ccc(F)c(F)c2)C(C)C)c1 | 7
COc1ccc(S(=O)(=O)N2CCCC(C(=O)Nc3cccnc3)C2)cc1Cl (centres undefined) | -8
COc1ccc(OC)c2[nH]c(=O)c(CCNC(=O)C3CCCCC3)cc12 | -82
Cc1cc(NC(=O)c2ccc(S(=O)(=O)N(C)CC3CCCO3)cc2)no1 (centres undefined) | 414*
CCOC(=O)CC(NC(=O)Cn1nnc(-c2ccccc2)n1)c1ccc(OC)cc1 (centres undefined) | -6
NS(=O)(=O)c1cccnc1Nc1c(Cl)cccc1Cl | -7
O=C(CN1C(=O)C2CC=CCC2C1=O)Nc1ccc(S(=O)(=O)N2CCOCC2)cc1 (centres undefined) | -73
O=S(=O)(c1ccc(Cl)c(NC(=S)Nc2cccc(O)c2)c1)N1CCOCC1 | 0
Cc1cc(C)nc(SCC(=O)Nc2ccc(N3CCOCC3)cc2)n1 | -10
Cc1cc(N2CC(C(=O)NCc3cccs3)CC2=O)ccc1C(C)C (centres undefined) | 0
Cc1cccc(C)c1C(OCCN(C)C)C1CCCCC1 (centres undefined) | -4
O=C(CCC1CCCCC1)NNC(=O)c1cnccn1 | 3
CCN(CCCNC(=O)C1CCN(S(=O)(=O)N2CCOCC2)CC1)c1cccc(C)c1 | 114
COc1ccc(CCNC(=O)CN2CCC(C)CC2)cc1OC | -5
Cc1onc(-c2ccccc2)c1C(=O)N1CCN(C(=O)c2ccco2)CC1 | -76
SMILES | INS promoter act
CC(C)NC(=O)CCCc1c[nH]c2ccccc12 | 8
CCCCNc1nc(-c2ccccc2)cc(C(F)(F)F)c1C(N)=O | 128
CCN1CCN(CCCNC(=O)c2ccc(/C=C3/Sc4ccccc4N(Cc4ccccc4F)C3=O)cc2)CC1 | -6
Cc1cc2ncn(-c3ncnc4sc5c(c34)CCC(C)C5)c2cc1C (centres undefined) | 10
CN(C)c1ccc(/C=N/N=C/c2ccccc2O)cc1 | 3
O=C(CSc1ncccn1)NN=C1CCCCCC1 | -67
CCN(CC(=O)NCc1cccs1)S(=O)(=O)c1ccc(C(C)C)cc1 | 6
CCN1C(=O)CC(C(=O)OC)=C1C | 6
Cc1nc2ccc(NC(=O)CCS(=O)(=O)c3ccc(Cl)cc3)cc2s1 | 8
COc1ccc(N2C(=O)CC(Sc3nc(C)c4c(n3)CCCC4)C2=O)cc1 (centres undefined) | -6
CN(CC(=O)Nc1ccc(F)cc1)C(=O)COc1ccc(C(=O)c2ccccc2)cc1 | 0
O=C(Nc1ccccc1-c1nnn(CC(=O)N2CCOCC2)n1)c1ccccc1F | 0
COc1ccc(N2C(=O)CC(N3CCOCC3)C2=O)cc1 (centres undefined) | 0
Cn1c(=O)c(NC2CCCCC2)c2c3c(cccc31)C(=O)c1ccccc1-2 | 567*
CC(Oc1ccc(Cl)cc1)c1ccnc(N)n1 (centres undefined) | -9
COc1cc([N+](=O)[O-])cc(CN2CCCCC2)c1O | 9
c1coc(Cn2c(SCc3nc4ccccc4[nH]3)nnc2-c2cccs2)c1 | 123*
COC(=O)c1[nH]nc(C(=O)OC(C)(C)C)c1-c1ccccc1 | -8
CNc1nc(N/N=C/c2ccc([N+](=O)[O-])cc2)nc(Nc2ccccc2)n1 | 0
Cc1ccc(-c2cc(C(=O)N/N=C/c3c(C)nn(C)c3C)c3ccccc3n2)cc1C | 5
COc1ccc(C(=O)NNC2CC(=O)N(Cc3ccc(Cl)cc3)C2=O)cc1OC (centres undefined) | -3
CCC(=O)Oc1c(-c2ccccc2)c2nc3ccccc3nc2c2ccccc12 | 376
O=C(NCCCN1CCCC1=O)c1ccc2c(=O)n(-c3ccccc3F)c(=S)[nH]c2c1 | -7
CCCC(=O)C1=C(O)C(C(=O)OC)C(C)(C)CC1=Nc1cccc2ccccc12 (centres undefined) | 106
CCN1CCS/C1=C/C=C/C1=[N+](CC)CCS1 | 233*
SMILES | INS promoter act
O=C(NCc1cccs1)C(=O)NCC1OCCCN1S(=O)(=O)c1ccccc1 (centres undefined) | 7
Cc1ccc(-c2nnc(SCc3ccc(C#N)cc3)n2Cc2ccco2)cc1 | 3
CCN(CC)CCOc1cccc(C(C)C)c1 | 9
CC[n+]1c(/C=C/N(C)c2ccccc2)oc2ccccc21 | 156
CC(C(=O)N1CCOCC1)N1C(=O)c2ccccc2C1=O (centres undefined) | 282
COc1cccc(N(CC(=O)NCCSc2ccc(Cl)cc2)S(C)(=O)=O)c1 | 93*
CCN1/C(=C/C(C)=C/c2sc3ccccc3[n+]2CC)Sc2ccccc21 | 641*
O=S(=O)(c1cc(F)cc(F)c1)N1CCN(c2ncccn2)CC1 | -7
O=C(O)CCC(=O)N1CCN(c2cccc(Cl)c2)CC1 | 467*
Cc1noc(C)c1CSc1ccc2ccccc2n1 | 105*
COc1ccc(OC)c(/C=N/N(C)c2ccccc2)c1 | 132*
CN(C)c1ccc(/C=C/c2cc[n+](C)cc2)cc1 | 174*
Cc1cc(NC(=O)COC(=O)COc2ccc(C(=O)c3ccccc3)cc2)no1 | -8
CSCC[C@H](NC(=O)CCn1nnc2ccccc2c1=O)C(=O)O | 150*
CCN1C(=O)/C(=C\N2CCN(C)CC2)SC1=S | 9
COCc1cc(C)nc(N2CCc3ccccc32)c1C#N | 0
Cc1ccc(CN2CCN(Cc3cnc(N4CCOCC4)s3)CC2CCO)o1 (centres undefined) | 6
CCOc1ccccc1-n1c(SCC(N)=O)nnc1-c1ccccc1 | 154*
C[C@H](NC(=O)c1ccccc1Cl)C(=O)NCc1cccs1 | -7
Cc1cc(NC(=O)COC(=O)c2oc3c(Cl)cccc3c2C)no1 | 0
CCOc1ccccc1NC(=O)Cn1c(=O)n(-c2ccc(OC)cc2OC)c(=O)c2c(C)c(C(=O)N(CC)CC)sc21 | 7
COc1cc(/C=C/C(=O)O)cc(S(=O)(=O)Nc2cccc(SC)c2)c1OC | -2
CC(NC(=O)OCc1ccccc1)C(=O)NCC(=O)NC(Cc1ccc(OC(C)(C)C)cc1)C(=O)OC(C)(C)C (centres undefined) | 7
CS(=O)(=O)N(Cc1ccccc1)c1ccc(C(=O)Nc2ccc3c(c2)OCO3)cc1 | 0
Cc1cc(C(=O)NNC(=S)NCc2ccco2)nn1C | 0
Cc1c(NC(=O)CN2CCCc3ccccc32)c(=O)n(-c2ccccc2)n1C | 0
CCCCn1c(/N=C/c2ccc3c(c2)OCO3)nc2ccccc21 | 81*
CCn1c(=O)cc(OCC(=O)NCCc2cccc(C)c2)c2ccccc21 | 129*
Cc1ccccc1CC1(CO)CCCN(C(=O)c2ccc3ncccc3c2)C1 (centres undefined) | 228*
COCCn1c(SCc2ccccc2F)nc2ccccc2c1=O | -9
